Consider 8 compounds from ChEMBL document CHEMBL1127415 (J Med Chem, 1994).

The target in test [1] is T1, Type-2 angiotensin II receptor (Rattus norvegicus, UniProt P35351).
T1 sequence (P35351 whole entry): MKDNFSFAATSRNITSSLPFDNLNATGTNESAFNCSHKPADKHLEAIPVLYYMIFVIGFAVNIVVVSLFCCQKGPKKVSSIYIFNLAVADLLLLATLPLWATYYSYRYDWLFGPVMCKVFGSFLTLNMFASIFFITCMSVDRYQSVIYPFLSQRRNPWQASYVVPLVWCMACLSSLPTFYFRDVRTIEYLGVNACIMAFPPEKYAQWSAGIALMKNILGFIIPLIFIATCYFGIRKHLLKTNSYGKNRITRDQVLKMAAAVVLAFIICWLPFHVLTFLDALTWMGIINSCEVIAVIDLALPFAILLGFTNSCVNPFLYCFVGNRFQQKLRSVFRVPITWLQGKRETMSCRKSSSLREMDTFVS
Briefly: In vitro binding affinity for angiotensin II AT2 receptor in rat midbrain. The method, boiled down: (§1)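 Radioligand binding IC50 values. AT1 was measured on rabbit aortic receptor preparations and AT2 on rat midbrain receptor preparations.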

For test [2], the target named is T2, Type-1 angiotensin II receptor (Oryctolagus cuniculus, UniProt P34976).
T2 sequence (P34976 whole entry): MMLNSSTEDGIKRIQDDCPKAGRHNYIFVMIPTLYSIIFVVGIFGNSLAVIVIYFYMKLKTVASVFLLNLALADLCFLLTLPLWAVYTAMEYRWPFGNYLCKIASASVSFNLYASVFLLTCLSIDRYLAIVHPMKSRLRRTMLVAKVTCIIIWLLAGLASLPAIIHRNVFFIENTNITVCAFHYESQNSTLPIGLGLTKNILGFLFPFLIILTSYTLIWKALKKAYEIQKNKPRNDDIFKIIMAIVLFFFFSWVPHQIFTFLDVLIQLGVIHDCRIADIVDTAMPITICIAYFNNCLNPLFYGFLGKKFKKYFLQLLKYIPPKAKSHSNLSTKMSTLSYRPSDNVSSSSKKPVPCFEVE
The experiment in a line: In vitro binding affinity for angiotensin II AT1 receptor in rabbit aorta. In kind it is tissue-based. An outline of the steps:
as §1

The test system of test [3] is Rattus norvegicus. Briefly: The duration of action for the % peak inhibition of angiotensin II pressor response for dose of 0.1 mg/kg intravenous administration in conscious rats. It counts as functional. An outline of the steps: (§2)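 Conscious normotensive rats received antagonists as potassium salts, iv or po. Pressor responses to exogenous AII were measured repeatedly after dosing and reported as % peak inhibition (mean ± SE) and duration of action in h. Methoxamine pressor response served as a specificity check.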

The subject of test [4] is Rattus norvegicus. The experiment in a line: The compound was evaluated for the % peak inhibition of angiotensin II pressor response for dose of 0.1 mg/kg intravenous administration in conscious rats. In kind it is functional. The method, boiled down:
as §2

Test [5] relates to Rattus norvegicus. The experiment in a line: The duration of action for the % peak inhibition of angiotensin II pressor response for dose of 0.1 mg/kg perol administration in conscious rats. It counts as functional. An outline of the steps:
as §2

Test [6] deals with Rattus norvegicus. The experiment in a line: The compound was evaluated for the % peak inhibition of angiotensin II pressor response for dose of 0.1 mg/kg perol administration in conscious rats. In kind it is functional. The method, boiled down:
as §2

In test [7] the test system is Rattus norvegicus. The experiment in a line: The compound was evaluated for the ED50 for inhibition of A II pressor response in rat for peroral administration.
Test [8] concerns Rattus norvegicus. Briefly: The compound was evaluated for the ED50 for inhibition of A II pressor response in rat for intravenous administration.
Test [9] has as its system Rattus norvegicus. The experiment in a line: The duration of action for the % peak inhibition of angiotensin II pressor response for dose of 1.0 mg/kg peroral administration in conscious rats. The note with it: route oral. In kind it is functional. The method, boiled down:
as §2

Test [10] deals with Rattus norvegicus. The experiment in a line: The compound was evaluated for the % peak inhibition of angiotensin II pressor response for dose of 0.1 mg/kg peroral administration in conscious rats. In kind it is functional. As to conditions: route oral. An outline of the steps:
as §2

Test [11] deals with Rattus norvegicus. Briefly: The compound was evaluated for the % peak inhibition of angiotensin II pressor response for dose of 1.0 mg/kg peroral administration in conscious rats. In kind it is functional. As to conditions: route oral. An outline of the steps:
as §2

Test [12] is described as follows: Ratio of the of A II pressor responses in dog, p.o./i.v. In kind it is functional. An outline of the steps:
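Conscious normotensive mongrel dogs with an arterial catheter for continuous mean arterial pressure and vein catheters for dosing. Patency checked with norepinephrine 1.6 μg/kg iv. AII 0.1 μg/kg iv boluses given at –45, –30 and –15 min. Antagonist given iv or by oral gavage at 0 min, then AII rechallenged repeatedly to 6 h (24 h if needed). Ratio is oral ED50 divided by iv ED50.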

The nature of test [13]: Ratio of the of A II pressor responses in rat, p.o./i.v. In kind it is functional. An outline of the steps: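 Conscious normotensive rats; potassium salt given iv or orally; inhibition of the pressor response to exogenous iv AII followed over time. Ratio is oral ED50 divided by iv ED50.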
Test [14] is described as follows: Ratio of the of A II pressor responses in rhesus monkey, p.o./i.v. It counts as functional. The method, boiled down:
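Sodium/volume-depleted rhesus monkeys dosed iv or orally; inhibition of the AII pressor response tracked over time. Ratio is oral ED50 divided by iv ED50.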

For test [15], the target named is T3, Angiotensin II receptor (Rattus norvegicus) (UniProt P29089+P25095+P35351).
Test [16] addresses T3, Angiotensin II receptor (Rattus norvegicus). This is another data set of the same source.
For test [17] the target is unchanged. The source holds these as a separate data set.
In test [18] the test system is Canis familiaris. The experiment in a line: The compound was evaluated for the ED50 for inhibition of A II pressor response in dogs for peroral administration.
Test [19] deals with Rattus norvegicus. The experiment in a line: The compound was evaluated for the ED50 for inhibition of A II pressor response in rats for intravenous administration.
Test [20] deals with Canis familiaris. The experiment in a line: The compound was evaluated for the ED50 for inhibition of A II pressor response in dogs for intravenous administration.
Test [21] deals with Macaca mulatta. Briefly: The compound was evaluated for the ED50 for inhibition of A II pressor response in rhesus monkeys for peroral administration.
The test system of test [22] is Macaca mulatta. Briefly: The compound was evaluated for the ED50 for inhibition of A II pressor response in rhesus monkeys for intravenous administration.
For test [23], the system named is Macaca mulatta. Briefly: The duration of action for the % peak inhibition of A II pressor response for dose of 0.1 mg/kg peroral administration in rhesus monkeys. As to conditions: route oral.
The test system of test [24] is Rattus norvegicus. Briefly: The duration of action for the % peak inhibition of angiotensin II pressor response for dose of 0.03 mg/kg intravenous administration in conscious rats.
Test [25] deals with Rattus norvegicus. Briefly: The duration of action for the % peak inhibition of angiotensin II pressor response for dose of 1.0 mg/kg intravenous administration in conscious rats. In kind it is functional. An outline of the steps: as §2
Test [26] relates to Rattus norvegicus. Briefly: The compound was evaluated for the % peak inhibition of angiotensin II pressor response for dose of 1.0 mg/kg intravenous administration in conscious rats. It counts as functional. The method, boiled down: as §2
The subject of test [27] is Rattus norvegicus. Briefly: The duration of action for the % peak inhibition of angiotensin II pressor response for dose of 0.3 mg/kg peroral administration in conscious rats. In kind it is functional. As to conditions: route oral. The method, boiled down:
as §2

Test [28] deals with Rattus norvegicus. The experiment in a line: The compound was evaluated for the % peak inhibition of angiotensin II pressor response for dose of 0.3 mg/kg peroral administration in conscious rats. In kind it is functional. The note with it: route oral. The method, boiled down: as §2

T3 sequence (P25095 whole entry, looked up, one chain of several): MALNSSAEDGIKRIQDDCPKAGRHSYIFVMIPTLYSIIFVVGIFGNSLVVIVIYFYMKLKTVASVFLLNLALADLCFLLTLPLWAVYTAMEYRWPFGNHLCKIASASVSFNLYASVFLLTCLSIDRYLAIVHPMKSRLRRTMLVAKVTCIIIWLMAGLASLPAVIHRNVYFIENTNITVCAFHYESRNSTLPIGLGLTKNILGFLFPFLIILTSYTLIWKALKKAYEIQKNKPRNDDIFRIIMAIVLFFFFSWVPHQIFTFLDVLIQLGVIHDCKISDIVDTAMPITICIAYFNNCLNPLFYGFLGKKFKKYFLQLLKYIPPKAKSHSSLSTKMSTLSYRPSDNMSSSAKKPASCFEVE
T3 sequence (P29089 whole entry, looked up, one chain of several): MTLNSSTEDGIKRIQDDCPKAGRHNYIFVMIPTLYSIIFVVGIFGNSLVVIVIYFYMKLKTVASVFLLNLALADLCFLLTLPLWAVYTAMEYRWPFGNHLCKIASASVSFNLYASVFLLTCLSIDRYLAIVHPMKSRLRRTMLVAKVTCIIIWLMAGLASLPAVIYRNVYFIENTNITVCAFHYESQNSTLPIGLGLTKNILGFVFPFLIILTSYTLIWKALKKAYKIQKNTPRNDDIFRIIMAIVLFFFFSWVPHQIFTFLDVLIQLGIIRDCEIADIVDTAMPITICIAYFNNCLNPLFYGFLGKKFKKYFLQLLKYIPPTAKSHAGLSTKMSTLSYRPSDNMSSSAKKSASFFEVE

The IC50 is the point on the concentration scale where inhibition reaches its midpoint. As usually defined, the inhibition in vivo is the relative decrease from the control value, in per cent. Read a low inhibition in vivo as little suppression. For `CCc1nc2c(C)cc(C)nc2n1Cc1ccc(-c2ccccc2S(=O)(=O)NC(=O)C(C)C)cc1`, the IC50 worked out at 1800 nM in test [1] and 0.21 nM in test [2]. Further, the Duration in the test with Rattus norvegicus [3] worked out at 5 h. This compound also came in with an inhibition in vivo at 0.1 mg/kg with Rattus norvegicus [4] of 100%.
In general, ED50 refers to the dose that gives a 50% effect, or the effect in half of the subjects. Low values mean greater potency, high ones weaker potency. In test [1], `CCc1nc2c(C)cc(C)nc2n1Cc1ccc(-c2ccccc2-c2nn[nH]n2)cc1` [L-158809] had an IC50 of 50000 nM. The Duration in the test on Rattus norvegicus [3] and in the test on Rattus norvegicus [5] was more than 6 h in each case. Further, the inhibition in vivo at 0.1 mg/kg was 85% with Rattus norvegicus [4] and 75% with Rattus norvegicus [6]. For the same compound, the results for the ED50 in the test on Rattus norvegicus [7] and in the test with Rattus norvegicus [8] were 0.023 mg/kg and 0.029 mg/kg, respectively.
As for `CCCCc1nc(Cl)c(CO)n1Cc1ccc(-c2ccccc2-c2nnn[nH]2)cc1` [LOSARTAN], the values for the ED50 in the test on Rattus norvegicus [7] and in the test with Rattus norvegicus [8] were 0.66 mg/kg and 0.28 mg/kg, respectively.
As to `CCc1nc2c(C)cc(C)nc2n1Cc1ccc(-c2ccccc2S(=O)(=O)NC(=O)c2ccccc2)cc1`, the IC50 was determined as 2900 nM in test [1] and 0.2 nM in test [2]. The Duration with Rattus norvegicus [9] was more than 6 h; in the test with Rattus norvegicus [3], 6 h; in [15], 4 h; in [16], more than 5 h; in test [17], more than 5 h; in the test with Macaca mulatta [23] it was approximately 3 h. The Duration in the test with Rattus norvegicus [24] amounted to 6 h. The inhibition in vivo at 0.1 mg/kg in the test with Rattus norvegicus [4] is 94%; in the test with Rattus norvegicus [10] it was 64%. Besides, in the test on Rattus norvegicus [11], the inhibition in vivo at 1 mg/kg amounted to 99%. In addition, the Ratio in test [12] worked out at 2; in [13], 5; in [14], 3. Moreover, the ED50 in the test on Canis familiaris [18] amounted to 0.035 mg/kg; in the test with Rattus norvegicus [19], 0.014 mg/kg; in the test on Canis familiaris [20] it was 0.017 mg/kg; in the test with Macaca mulatta [21] it was 0.1 mg/kg; in the test with Macaca mulatta [22], 0.036 mg/kg.
With `CCc1nc2c(C)cc(C)nc2n1Cc1ccc(-c2ccccc2S(=O)(=O)NC(C)=O)cc1`, the half-inhibitory concentration (IC50) in test [1] was more than 10000 nM; in test [2] it was 2.2 nM. The compound also yielded a Duration in the test with Rattus norvegicus [25] of 3.5 h. This compound also registered an inhibition in vivo at 1 mg/kg with Rattus norvegicus [26] of 100%.
In test [1], `CCCCc1nc(Cl)c(C(=O)O)n1Cc1ccc(-c2ccccc2-c2nn[nH]n2)cc1` [CARBOXYLIC ACID METABOLITE] yielded a 50% inhibitory concentration (IC50) of 50000 nM.
Turning to `CCc1nc2c(C)cc(C)nc2n1Cc1ccc(-c2ccccc2S(=O)(=O)NC(=O)C2CC2)cc1`, the half-maximal inhibitory concentration (IC50) in test [1] was 2400 nM; in test [2], 0.68 nM. Further, the Duration in the test with Rattus norvegicus [27] and in the test with Rattus norvegicus [3] was more than 6 h each time. The compound further came in with an inhibition in vivo at 0.1 mg/kg in the test on Rattus norvegicus [4] of 95%. In the test on Rattus norvegicus [28], this compound had an inhibition in vivo at 0.3 mg/kg of 99%.
As for `CCCC(=O)NS(=O)(=O)c1ccccc1-c1ccc(Cn2c(CC)nc3c(C)cc(C)nc32)cc1`, the values for the IC50 in [1] and in [2] were 3600 nM and 0.27 nM, respectively. Moreover, the Duration with Rattus norvegicus [25] was more than 6 h. The same compound yielded an inhibition in vivo at 1 mg/kg in the test with Rattus norvegicus [26] of 99%.
